Reference: ChEMBL document CHEMBL3580554, “Design, synthesis, and anticonvulsant activity of new hybrid compounds derived from 2-(2,5-dioxopyrrolidin-1-yl)propanamides and 2-(2,5-dioxopyrrolidin-1-yl)butanamides” (J Med Chem, 2015)

Key:
[1] = test system: Liver microsome; experiment: Drug level in human liver microsomes treated with 50 uM 1-(1-Oxo-1-{4-[3-(trifluoromethyl)phenyl]piperazin-1-yl}-propan-2-yl)pyrrolidine-2,5-dione assessed as compound formation in presence of NADPH regeneration system pre-incubated at 37 degC for 5 min and measured 2 hrs after post NADPH system addition by UPLC and LC-MS/MS method; assay type: ADME
Method in brief: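 The compound was incubated 2 h with human liver microsomes. Metabolites were detected by full-scan chromatogram and identified by LC/MS from their [M+H]+ molecular masses.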

[2] = organism: Rattus norvegicus; experiment: Inhibition of [125I]omega-conotoxin GVIA binding to N-type calcium channel in rat cerebral cortex synaptosomes at 100 uM incubated for 30 mins by scintillation counting based radioligand displacement assay; assay type: subcellular
[3] = organism: Rattus norvegicus; experiment: Inhibition of [3H]BTX binding to sodium channel site 2 in rat cerebral cortex synaptosomes at 1 uM incubated for 60 mins by scintillation counting based radioligand displacement assay; assay type: subcellular
Method in brief: (§1)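 Synaptoneurosomal preparations from rat cerebral cortex were used. The read-out was inhibition of specific [3H]BTX binding to the voltage-sensitive sodium channel (site 2), expressed as % inhibition of control specific binding. Compounds were tested at 1, 10, 100 and 500 μM. Inhibition above 50% was taken as significant.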

[4] = organism: Rattus norvegicus; experiment: Inhibition of [3H]BTX binding to sodium channel site 2 in rat cerebral cortex synaptosomes at 10 uM incubated for 60 mins by scintillation counting based radioligand displacement assay; assay type: subcellular; method in brief: as §1
[5] = organism: Rattus norvegicus; experiment: Inhibition of [3H]BTX binding to sodium channel site 2 in rat cerebral cortex synaptosomes at 100 uM incubated for 60 mins by scintillation counting based radioligand displacement assay; assay type: subcellular; method in brief: as §1
[6] = organism: Rattus norvegicus; experiment: Inhibition of [3H]BTX binding to sodium channel site 2 in rat cerebral cortex synaptosomes at 500 uM incubated for 60 mins by scintillation counting based radioligand displacement assay; assay type: subcellular; method in brief: as §1
[7] = test system: Mus musculus; experiment: Anticonvulsant activity in Swiss mouse assessed as protection against seizures at 100 mg/kg, ip dosed 2 hrs before initiation of maximal electroconvulsions by maximal electroshock test; assay type: functional
Method in brief: (§2)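 Mice were dosed i.p. at a fixed 300 or 100 mg/kg (6 Hz: 100 mg/kg only). Protection was then scored against MES, sc PTZ or 6 Hz seizures at pretreatment times of 0.25, 0.5, 1 and 2 h. Groups were four mice, scored as number protected / number tested. This also gives the time course and time of peak effect.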

[8] = test system: Mus musculus; experiment: Anticonvulsant activity in Swiss mouse assessed as protection against seizures at 100 mg/kg, ip dosed 1 hr before pentylenetetrazole challenge by subcutaneous pentylenetetrazole seizure test; assay type: functional; method in brief: as §2
[9] = test system: Mus musculus; experiment: Protective index, ratio of neurotoxic TD50 in Swiss mouse by Chimney test to anticonvulsant ED50 in Swiss mouse measured at 0.5 hrs of time to peak effect by subcutaneous pentylenetetrazole seizure test; assay type: functional
Method in brief: (§3)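 Protective index was calculated as TD50 (chimney test, mouse, i.p.) divided by ED50 from the matching MES, sc PTZ or 6 Hz test, both taken at the time of peak effect.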

[10] = test system: Mus musculus; experiment: Anticonvulsant activity in ip dosed Swiss mouse assessed as protection against seizures measured at 0.5 hrs of time to peak effect by 6 Hz test by 6 Hz psychomotor seizure test; assay type: functional
Method in brief: (§4)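 Median effective doses (ED50, mg/kg) were determined i.p. in mice at the time of peak effect in the MES, sc PTZ or 6 Hz tests. Only compounds giving at least 50% protection at 100 mg/kg in that test were taken forward.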

[11] = test system: Mus musculus; experiment: Anticonvulsant activity in Swiss mouse assessed as protection against seizures at 100 mg/kg, ip dosed 0.5 hrs before pentylenetetrazole challenge by subcutaneous pentylenetetrazole seizure test; assay type: functional; method in brief: as §2
[12] = test system: Mus musculus; experiment: Anticonvulsant activity in Swiss mouse assessed as protection against seizures at 300 mg/kg, ip dosed 2 hrs before pentylenetetrazole challenge by subcutaneous pentylenetetrazole seizure test; assay type: functional; method in brief: as §2
[13] = test system: Mus musculus; experiment: Anticonvulsant activity in Swiss mouse model of 6 Hz psychomotor seizure mode assessed as protection against seizures at 100 mg/kg, ip dosed 0.5 hrs before 6 Hz electrical stimulation by 6 Hz test; assay type: functional; method in brief: as §2
[14] = test system: Mus musculus; experiment: Anticonvulsant activity in Swiss mouse assessed as protection against seizures at 300 mg/kg, ip dosed 0.25 hrs before initiation of maximal electroconvulsions by maximal electroshock test; assay type: functional; method in brief: as §2
[15] = test system: Mus musculus; experiment: Anticonvulsant activity in Swiss mouse assessed as protection against seizures at 300 mg/kg, ip dosed 0.25 hrs before pentylenetetrazole challenge by subcutaneous pentylenetetrazole seizure test; assay type: functional; method in brief: as §2
[16] = test system: Mus musculus; experiment: Anticonvulsant activity in ip dosed Swiss mouse assessed as protection against seizures measured at 0.5 hrs of time to peak effect by subcutaneous pentylenetetrazole seizure test; assay type: functional; method in brief: as §4
[17] = test system: Mus musculus; experiment: Anticonvulsant activity in ip dosed Swiss mouse assessed as protection against seizures measured at 0.5 hrs of time to peak effect by maximal electroshock test; assay type: functional; method in brief: as §4
[18] = test system: Mus musculus; experiment: Anticonvulsant activity in Swiss mouse assessed as protection against seizures at 300 mg/kg, ip dosed 1 hr before initiation of maximal electroconvulsions by maximal electroshock test; assay type: functional; method in brief: as §2
[19] = test system: Mus musculus; experiment: Anticonvulsant activity in Swiss mouse assessed as protection against seizures at 100 mg/kg, ip dosed 0.25 hrs before initiation of maximal electroconvulsions by maximal electroshock test; assay type: functional; method in brief: as §2
[20] = test system: Mus musculus; experiment: Anticonvulsant activity in Swiss mouse assessed as protection against seizures at 300 mg/kg, ip dosed 2 hrs before initiation of maximal electroconvulsions by maximal electroshock test; assay type: functional; method in brief: as §2
[21] = organism: Mus musculus; experiment: Protective index, ratio of neurotoxic TD50 in Swiss mouse by Chimney test to anticonvulsant ED50 in Swiss mouse measured at 0.5 hrs of time to peak effect by 6 Hz test by 6 Hz psychomotor seizure test; assay type: functional; method in brief: as §3
[22] = test system: Mus musculus; experiment: Anticonvulsant activity in Swiss mouse model of 6 Hz psychomotor seizure mode assessed as protection against seizures at 100 mg/kg, ip dosed 0.25 hrs before 6 Hz electrical stimulation by 6 Hz test; assay type: functional; method in brief: as §2
[23] = test system: Mus musculus; experiment: Anticonvulsant activity in Swiss mouse assessed as protection against seizures at 100 mg/kg, ip dosed 0.25 hrs before pentylenetetrazole challenge by subcutaneous pentylenetetrazole seizure test; assay type: functional; method in brief: as §2
[24] = test system: Mus musculus; experiment: Anticonvulsant activity in Swiss mouse assessed as protection against seizures at 300 mg/kg, ip dosed 1 hr before pentylenetetrazole challenge by subcutaneous pentylenetetrazole seizure test; assay type: functional; method in brief: as §2
[25] = test system: Mus musculus; experiment: Anticonvulsant activity in Swiss mouse assessed as protection against seizures at 300 mg/kg, ip dosed 0.5 hrs before pentylenetetrazole challenge by subcutaneous pentylenetetrazole seizure test; assay type: functional; method in brief: as §2
[26] = organism: Mus musculus; experiment: Protective index, ratio of neurotoxic TD50 in Swiss mouse by Chimney test to anticonvulsant ED50 in Swiss mouse measured at 0.5 hrs of time to peak effect by maximal electroshock test; method in brief: as §3
[27] = test system: Mus musculus; experiment: Anticonvulsant activity in Swiss mouse assessed as protection against seizures at 300 mg/kg, ip dosed 0.5 hrs before initiation of maximal electroconvulsions by maximal electroshock test; assay type: functional; method in brief: as §2
[28] = test system: Mus musculus; experiment: Anticonvulsant activity in Swiss mouse model of 6 Hz psychomotor seizure mode assessed as protection against seizures at 100 mg/kg, ip dosed 2 hrs before 6 Hz electrical stimulation by 6 Hz test; assay type: functional; method in brief: as §2
[29] = test system: Mus musculus; experiment: Anticonvulsant activity in Swiss mouse model of 6 Hz psychomotor seizure mode assessed as protection against seizures at 100 mg/kg, ip dosed 1 hr before 6 Hz electrical stimulation by 6 Hz test; assay type: functional; method in brief: as §2
[30] = test system: Mus musculus; experiment: Anticonvulsant activity in Swiss mouse assessed as protection against seizures at 100 mg/kg, ip dosed 1 hr before initiation of maximal electroconvulsions by maximal electroshock test; assay type: functional; method in brief: as §2
[31] = Toxicity in ip dosed Swiss mouse assessed as induction of motor performance impairment measured within 60 seconds measured at 0.5 hrs of time to peak effect by Chimney test; assay type: organism-based; details: in vivo
Method in brief: (§5)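 Neurotoxicity was measured i.p. in mice by the chimney test for motor impairment. It was given as the median neurotoxic dose (TD50, mg/kg) at the time of peak effect.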

[32] = test system: Mus musculus; experiment: Anticonvulsant activity in Swiss mouse assessed as protection against seizures at 100 mg/kg, ip dosed 0.5 hrs before initiation of maximal electroconvulsions by maximal electroshock test; assay type: functional; method in brief: as §2
[33] = test system: Mus musculus; experiment: Anticonvulsant activity in Swiss mouse assessed as protection against seizures at 100 mg/kg, ip dosed 2 hrs before pentylenetetrazole challenge by subcutaneous pentylenetetrazole seizure test; assay type: functional; method in brief: as §2
[34] = organism: Mus musculus; experiment: Protective index, ratio of neurotoxic TD50 in Swiss mouse by Chimney test to anticonvulsant ED50 in Swiss mouse measured at 0.25 hrs of time to peak effect by 6 Hz test by 6 Hz psychomotor seizure test; assay type: functional; method in brief: as §3
[35] = test system: Mus musculus; experiment: Anticonvulsant activity in ip dosed Swiss mouse assessed as protection against seizures measured at 0.25 hrs of time to peak effect by subcutaneous pentylenetetrazole seizure test; assay type: functional; method in brief: as §4
[36] = organism: Mus musculus; experiment: Protective index, ratio of neurotoxic TD50 in Swiss mouse by Chimney test to anticonvulsant ED50 in Swiss mouse measured at 0.25 hrs of time to peak effect by maximal electroshock test; method in brief: as §3
[37] = test system: Mus musculus; experiment: Anticonvulsant activity in ip dosed Swiss mouse assessed as protection against seizures measured at 0.25 hrs of time to peak effect by maximal electroshock test; assay type: functional; method in brief: as §4
[38] = test system: Mus musculus; experiment: Protective index, ratio of neurotoxic TD50 in Swiss mouse by Chimney test to anticonvulsant ED50 in Swiss mouse measured at 0.25 hrs of time to peak effect by subcutaneous pentylenetetrazole seizure test; assay type: functional; method in brief: as §3
[39] = test system: Mus musculus; experiment: Anticonvulsant activity in ip dosed Swiss mouse assessed as protection against seizures measured at 0.25 hrs of time to peak effect by 6 Hz test by 6 Hz psychomotor seizure test; assay type: functional; method in brief: as §4
[40] = Toxicity in ip dosed Swiss mouse assessed as induction of motor performance impairment measured within 60 seconds measured at 0.25 hrs of time to peak effect by Chimney test; assay type: organism-based; details: in vivo; method in brief: as §5

CC(C(=O)N1C=CN(c2cccc(C(F)(F)F)c2)CC1)N1C(=O)CCC1=O (stereo not drawn)
Drug metabolism [1]: metabolite_detected

O=C(C(CO)N1C(=O)CC(O)C1=O)N1C=CN(c2cccc(C(F)(F)F)c2)CC1 (stereo not drawn)
Drug metabolism [1]: metabolite_detected

O=C(C(CO)N1C(=O)CCC1O)N1CCN(c2cccc(C(F)(F)F)c2)CC1 (stereo not drawn)
Drug metabolism [1]: metabolite_detected

CC(C(=O)N1CCN(c2ccc(O)c(C(F)(F)F)c2)CC1)N1C(=O)CCC1=O (stereo not drawn)
Drug metabolism [1]: metabolite_detected

CC1(C)O[C@@H]2[C@@H](CO[C@@]3(COS(N)(=O)=O)OC(C)(C)O[C@@H]23)O1
inhibition [2]: 3.1%

NC(=O)N1c2ccccc2C=Cc2ccccc21
inhibition [3]: 2.7%
inhibition [4]: 4.6%
inhibition [5]: 17.4%
inhibition [6]: 33.6%

CC(C(=O)N1CCN(c2cccc(Cl)c2)CC1)N1C(=O)CCC1=O (racemic)
Activity [7]: 0%
Activity [8]: 50%
Ratio TD50/ED50 [9]: 2.9
ED50 [10]: 50.4 mg/kg
Activity [11]: 75%
Activity [12]: 75%
Activity [13]: 100%
Activity [14]: 75%
Activity [15]: 75%
ED50 [16]: 69.6 mg/kg
ED50 [17]: 119 mg/kg
Activity [18]: 75%
Activity [19]: 50%
Activity [20]: 50%
Ratio TD50/ED50 [21]: 4
Activity [22]: 100%
Activity [23]: 50%
Activity [24]: 75%
Activity [25]: 75%
Ratio TD50/ED50 [26]: 1.69
Activity [27]: 100%
Activity [28]: 25%
Activity [29]: 75%
Activity [30]: 50%
TD50 at 0.5 h [31]: 202 mg/kg
Activity [32]: 75%
Activity [33]: 25%

CC(C(=O)N1CCN(c2ccccc2C(F)(F)F)CC1)N1C(=O)CCC1=O (racemic)
Activity [7]: 0%
Activity [8]: 25%
Ratio TD50/ED50 [34]: 2.01
Activity [11]: 75%
Activity [12]: 50%
ED50 [35]: 87.1 mg/kg
Activity [13]: 25%
Ratio TD50/ED50 [36]: 1.97
Activity [14]: 100%
Activity [15]: 100%
Activity [18]: 75%
Activity [19]: 100%
ED50 [37]: 75.5 mg/kg
Activity [20]: 75%
Ratio TD50/ED50 [38]: 1.71
Activity [22]: 100%
ED50 [39]: 74.2 mg/kg
Activity [23]: 100%
Activity [24]: 75%
Activity [25]: 100%
Activity [27]: 100%
Activity [28]: 0%
TD50 at 0.25 h [40]: 149 mg/kg
Activity [29]: 0%
Activity [30]: 25%
Activity [32]: 25%
Activity [33]: 0%

CCC1(C)CC(=O)NC1=O (stereo not drawn) [ETHOSUXIMIDE]
ED50 [35]: 148 mg/kg
ED50 [37]: > 500 mg/kg
Ratio TD50/ED50 [38]: 4.89
ED50 [39]: > 200 mg/kg
TD50 at 0.25 h [40]: 722 mg/kg
